Reference: ChEMBL document CHEMBL2396575, “Curcumin-I Knoevenagel's condensates and their Schiff's bases as anticancer agents: synthesis, pharmacological and simulation studies” (Bioorg Med Chem, 2013)

What was measured:
[1] = Hemolytic activity in rabbit RBC at 100 ug/mL after 3 hrs by colorimetric assay relative to control; assay type: ADME, cell-based, Oryctolagus cuniculus, Erythrocyte; conditions: rabbit red blood cells (RBC), read-out: Activity
In short: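 Rabbit whole blood diluted 0.1 mL in 0.9 mL PBS, incubated with test compound at 37 °C for 3 h, then centrifuged at 3800 rpm for 15 min. Supernatant mixed with Drabkin's reagent for 15 min, cyanmethemoglobin read at 540 nm against a hemoglobin standard curve. Compound absorbance at 540 nm subtracted. Saline served as negative control, distilled water as positive.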

[2] = test system: MCF7; assay: Anticancer activity against wild-type human MCF7 cells assessed as cell viability at 1 ug/mL after 24 hrs by MTT assay relative to control; assay type: functional; conditions: MCF7, 24 h, read-out: Activity
In short: (§1)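 MCF-7 cells grown in low-glucose DMEM with 10% FBS plus antibiotic/antimycotic. Seeded at 2×10^3 cells/well, incubated 24 h at 37 °C in humidified 5% CO2, then exposed to test compounds for 24 h. Cells washed with PBS, given MTT for 4 h at 37 °C, formazan dissolved in DMSO, absorbance read at 570 nm. Viability taken as the ratio of treated to blank.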

[3] = test system: MCF7; assay: Anticancer activity against wild-type human MCF7 cells assessed as cell viability at 0.001 ug/mL after 24 hrs by MTT assay relative to control; assay type: functional; conditions: MCF7, 24 h, read-out: Activity; in short: as §1
[4] = test system: MCF7; assay: Anticancer activity against wild-type human MCF7 cells assessed as cell viability at 0.1 ug/mL after 24 hrs by MTT assay relative to control; assay type: functional; conditions: MCF7, 24 h, read-out: Activity; in short: as §1
[5] = test system: MCF7; assay: Anticancer activity against wild-type human MCF7 cells assessed as cell viability at 0.01 ug/mL after 24 hrs by MTT assay relative to control; assay type: functional; conditions: MCF7, 24 h, read-out: Activity; in short: as §1
[6] = test system: DNA; assay: Binding affinity to calf thymus DNA assessed as hypochromicity by UV-vis spectroscopic analysis relative to control; assay type: nucleic-acid assay; design: concentration or dose not given beside the values; conditions: Bos taurus
In short: (§2)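 Ct-DNA stock in tris–HCl pH 7.2–7.3, stored at 4 °C, used within 4 days; A260/A280 ≥1.8. DNA concentration from ε260 6600 M⁻¹ cm⁻¹. Compound dissolved in methanol (2.0×10^-4 M) and titrated with DNA (0.3–2.1 ×10^-4) in tris–HCl, UV–vis spectra recorded after each addition. Kb from modified Benesi–Hildebrand (Wolfe) equation.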

[7] = test system: DNA; assay: Binding affinity to calf thymus DNA by Benessi-Hilderbrand equation; assay type: nucleic-acid assay; conditions: Bos taurus; in short: as §2
[8] = test system: MCF7; assay: Anticancer activity against wild-type human MCF7 cells assessed as cell viability at 0.0001 ug/mL after 24 hrs by MTT assay relative to control; assay type: functional; conditions: MCF7, 24 h, read-out: Activity; in short: as §1

Activity [6] [%]	Kb [7]	Compound	hemolysis at 3 h, 100 ug/mL [1] [%]	viability at 1 µg/mL [2] [%]	viability at 0.001 µg/mL [3] [%]	viability at 0.1 µg/mL [4] [%]	viability at 0.01 µg/mL [5] [%]	viability at 0.0001 µg/mL [8] [%]
6.2	1.4 ×10³ /M	O=Cc1cn(-c2ccccc2)nc1-c1ccccc1O	18	79	97	73	92	96
7.7	1.9 ×10³ /M	O=Cc1cn(-c2ccccc2)nc1-c1ccc([N+](=O)[O-])cc1	7	80	97	96	86	106
5.6	7.6 ×10⁴ /M	O=Cc1cn(-c2ccccc2)nc1-c1ccc(Cl)cc1	9	59	98	90	98	100
5.2	2.5 ×10³ /M	O=Cc1cn(-c2ccccc2)nc1-c1cccc([N+](=O)[O-])c1	10	75	89	86	89	89

The next lines start with the compound.

Compound	Activity [6] [%]	Kb [7]	hemolysis at 3 h, 100 ug/mL [1] [%]	viability at 1 µg/mL [2] [%]	viability at 0.001 µg/mL [3] [%]	viability at 0.1 µg/mL [4] [%]	viability at 0.01 µg/mL [5] [%]	viability at 0.0001 µg/mL [8] [%]
COc1cc(/C=C/C(=N\NC(N)=O)C(=Cc2cn(-c3ccccc3)nc2-c2ccc([N+](=O)[O-])cc2)C(/C=C/c2ccc(O)c(OC)c2)=N/NC(N)=O)ccc1O	8	2.6 ×10⁴ /M	11	98	105	92	95	110
COc1cc(/C=C/C(=N\NC(N)=O)C(=Cc2cn(-c3ccccc3)nc2-c2ccccc2O)C(/C=C/c2ccc(O)c(OC)c2)=N/NC(N)=O)ccc1O	10	3 ×10⁴ /M	25	87	91	86	91	92
COc1cc(/C=C/C(=O)C(=Cc2cn(-c3ccccc3)nc2-c2ccccc2O)C(=O)/C=C/c2ccc(O)c(OC)c2)ccc1O	13	2.1 ×10⁴ /M	20	88	97	91	93	100
COc1cc(/C=C/C(=N\NC(N)=O)C(=Cc2cn(-c3ccccc3)nc2-c2cccc([N+](=O)[O-])c2)C(/C=C/c2ccc(O)c(OC)c2)=N/NC(N)=O)ccc1O	9	9.1 ×10⁴ /M	16	67	89	68	86	91
COc1cccc2c1C(=O)c1c(O)c3c(c(O)c1C2=O)C[C@@](O)(C(=O)CO)C[C@@H]3O[C@H]1C[C@H](N)[C@H](O)[C@H](C)O1 [DOXORUBICIN]	–	–	42	–	–	–	–	–
COc1cc(/C=C/C(=N\NC(N)=O)C(=Cc2cn(-c3ccccc3)nc2-c2ccc(Cl)cc2)C(/C=C/c2ccc(O)c(OC)c2)=N/NC(N)=O)ccc1O	11	8.1 ×10⁵ /M	17	74	81	78	81	87
COc1cc(/C=C/C(=O)C(=Cc2cn(-c3ccccc3)nc2-c2ccc(Cl)cc2)C(=O)/C=C/c2ccc(O)c(OC)c2)ccc1O	8.1	7.8 ×10⁵ /M	16	65	81	72	75	95
COc1cc(/C=C/C(=O)C(=Cc2cn(-c3ccccc3)nc2-c2ccc([N+](=O)[O-])cc2)C(=O)/C=C/c2ccc(O)c(OC)c2)ccc1O	12.3	1.4 ×10⁴ /M	10	90	98	92	95	98
COc1cc(/C=C/C(=O)C(=Cc2cn(-c3ccccc3)nc2-c2cccc([N+](=O)[O-])c2)C(=O)/C=C/c2ccc(O)c(OC)c2)ccc1O	29	9.4 ×10⁴ /M	14	70	96	85	88	99
